# Assay results reported in ChEMBL document CHEMBL4376812 (J Med Chem, 2019).
# Columns and labels:
# [1] = Metabolic stability in mouse liver microsomes assessed as compound remaining incubated for 10 mins; type: ADME, Microsome; conditions: read-out: Stability
# How it was run: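 Mouse liver microsomal stability, reported as percent of parent remaining after a 10 min incubation. Values are means of at least three experiments unless otherwise noted.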
# [2] = Metabolic stability in rat liver microsomes assessed as half life; type: ADME, Microsome
# How it was run: (§1)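 Liver microsomes from human, rat, mouse, dog, cynomolgus monkey and rabbit were incubated with compound. Stability is reported as half-life (T1/2, min). Values are means of at least three separate experiments.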
# [3] = Metabolic stability in dog liver microsomes assessed as half life; type: ADME, Canis lupus familiaris, Microsome; how it was run: as §1
# [4] = Metabolic stability in cynomolgus monkey liver microsomes assessed as half life; type: ADME, Macaca fascicularis, Microsome; how it was run: as §1
# [5] = Metabolic stability in rabbit liver microsomes assessed as half life; type: ADME, Oryctolagus cuniculus, Microsome; how it was run: as §1
# Cytochrome P450 1A2 = target: T1, Cytochrome P450 1A2 (Homo sapiens, UniProt P05177); test: Inhibition of CYP1A2 (unknown origin); type: ADME
# T1 sequence (P05177 whole entry): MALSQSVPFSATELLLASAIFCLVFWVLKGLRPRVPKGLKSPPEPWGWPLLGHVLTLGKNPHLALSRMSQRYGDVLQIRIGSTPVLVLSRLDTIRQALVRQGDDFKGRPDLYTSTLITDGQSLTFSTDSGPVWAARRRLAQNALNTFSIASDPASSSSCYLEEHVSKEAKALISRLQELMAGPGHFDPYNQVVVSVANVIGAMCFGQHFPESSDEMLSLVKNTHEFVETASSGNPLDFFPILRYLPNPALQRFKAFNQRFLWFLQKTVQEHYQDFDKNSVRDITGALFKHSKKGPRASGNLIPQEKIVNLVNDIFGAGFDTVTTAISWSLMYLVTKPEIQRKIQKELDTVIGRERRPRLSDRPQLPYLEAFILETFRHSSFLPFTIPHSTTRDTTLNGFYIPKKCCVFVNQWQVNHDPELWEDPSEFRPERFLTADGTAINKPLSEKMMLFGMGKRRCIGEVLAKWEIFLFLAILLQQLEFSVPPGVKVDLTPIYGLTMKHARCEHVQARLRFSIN
# How it was run: (§2)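 Inhibition of CYP1A2, 2C9, 2C19, 2D6 and 3A4, read out as IC50. The highest concentration tested was 40 μM.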
# Cytochrome P450 2C19 = Cytochrome P450 2C19 (Homo sapiens, UniProt P33261); test: Inhibition of CYP2C19 (unknown origin); type: ADME; how it was run: as §2
# Cytochrome P450 2D6 = Cytochrome P450 2D6 (Homo sapiens, UniProt P10635); test: Inhibition of CYP2D6 (unknown origin); type: ADME; how it was run: as §2
# hERG (KCNH2) = hERG (KCNH2) (Homo sapiens, UniProt Q12809); test: Inhibition of human ERG at 10 uM by patch-clamp assay relative to control
# How it was run: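 hERG potassium channel patch clamp assay, read as percent inhibition at 10 μM (n = 7).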
# [6] = Protein binding in human assessed as unbound fraction; type: ADME
# [7] = Protein binding in cynomolgus monkey assessed as unbound fraction; type: ADME, Macaca fascicularis
# [8] = Clearance in C57BL/6 mouse at 1 mg/kg, iv; type: ADME, organism-based; conditions: in vivo
# How it was run: (§3)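 Mouse iv PK: 1 mg/kg given in 80% PEG 400/20% water. Clearance (mL min⁻¹ kg⁻¹) and MRT (h) were derived.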
# [9] = Volume of distribution at steady state in C57BL/6 mouse at 1 mg/kg, iv; type: ADME, organism-based; conditions: in vivo, read-out: Vdss
# How it was run: (§4)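 Single intravenous dose in 80% PEG 400/20% water. V_ss was taken from the iv plasma PK profile.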
# [10] = MRT in C57BL/6 mouse at 1 mg/kg, iv; type: ADME, organism-based; conditions: in vivo; how it was run: as §3
# [11] = Cmax in C57BL/6 mouse at 10 mg/kg, po; type: ADME, organism-based; set-up: dose 10 mg/kg, route oral; conditions: in vivo
# How it was run: (§5)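 Oral PK: single dose of 10 mg/kg as a solution in ethanol/TPGS/PEG 300 (5:5:90) given to mouse, dog and monkey. Cmax (μM), AUC (μM × h) and bioavailability F (%) were derived, with F taken against the iv arm.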
# [12] = AUC in C57BL/6 mouse at 10 mg/kg, po; type: ADME, organism-based; conditions: in vivo; how it was run: as §5
# [13] = Oral bioavailability in C57BL/6 mouse at 10 mg/kg; type: ADME, organism-based; conditions: in vivo; how it was run: as §5
# [14] = Clearance in dog at 2 mg/kg, iv; type: ADME, organism-based, Canis lupus familiaris; conditions: in vivo
# How it was run: (§6)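 Dog and monkey iv PK: 2 mg/kg given by iv administration. Clearance (mL min⁻¹ kg⁻¹), Vss, T1/2 (h) and MRT (h) were derived.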
# [15] = Half life in dog at 2 mg/kg, iv; type: ADME, organism-based, Canis lupus familiaris; conditions: in vivo; how it was run: as §6
# [16] = Cmax in dog at 10 mg/kg, po; type: ADME, organism-based, Canis lupus familiaris; set-up: dose 10 mg/kg, route oral; conditions: in vivo; how it was run: as §5
# [17] = AUC in dog at 10 mg/kg, po; type: ADME, organism-based, Canis lupus familiaris; conditions: in vivo; how it was run: as §5
# [18] = Oral bioavailability in dog at 10 mg/kg; type: ADME, organism-based, Canis lupus familiaris; conditions: in vivo; how it was run: as §5
# [19] = Clearance in cynomolgus monkey at 2 mg/kg, iv; type: ADME, organism-based, Macaca fascicularis; conditions: in vivo; how it was run: as §6
# [20] = Volume of distribution at steady state in cynomolgus monkey at 2 mg/kg, iv; type: ADME, organism-based, Macaca fascicularis; conditions: in vivo, read-out: Vdss; how it was run: as §4
# [21] = Half life in cynomolgus monkey at 2 mg/kg, iv; type: ADME, organism-based, Macaca fascicularis; conditions: in vivo; how it was run: as §6
# [22] = MRT in cynomolgus monkey at 2 mg/kg, iv; type: ADME, organism-based, Macaca fascicularis; conditions: in vivo; how it was run: as §6
# [23] = Cmax in cynomolgus monkey at 10 mg/kg, po; type: ADME, organism-based, Macaca fascicularis; set-up: dose 10 mg/kg, route oral; conditions: in vivo; how it was run: as §5
# [24] = AUC in cynomolgus monkey at 10 mg/kg, po; type: ADME, organism-based, Macaca fascicularis; conditions: in vivo; how it was run: as §5
# [25] = Oral bioavailability in cynomolgus monkey at 10 mg/kg; type: ADME, organism-based, Macaca fascicularis; conditions: in vivo; how it was run: as §5
# [26] = Time during which drug concentration exceed invitro IC50 for TYK2 in mouse whole blood assessed as decrease in IFNalpha-induced STAT1 phosphorylation in C57BL/6 mouse at 7.5 mg/kg, po via gavage bid for 9 days with first dose given prior to first IL23 challenge and twice a day thereafter; type: ADME, organism-based; conditions: in vivo, 216 h
# How it was run: (§7)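 Drug levels were measured in the animals of the IL-23 acanthosis study, dosed orally twice daily. The duration was the time, in hours, that levels stayed at or above the in vitro mouse whole blood IC50 for IFNα-induced pSTAT1.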
# [27] = Time during which drug concentration exceed invitro IC50 for TYK2 in mouse whole blood assessed as decrease in IFNalpha-induced STAT1 phosphorylation in C57BL/6 mouse at 15 mg/kg, po via gavage bid for 9 days with first dose given prior to first IL23 challenge and twice a day thereafter; type: ADME, organism-based; conditions: in vivo, 216 h; how it was run: as §7
# [28] = Time during which drug concentration exceed invitro IC50 for TYK2 in mouse whole blood assessed as decrease in IFNalpha-induced STAT1 phosphorylation in C57BL/6 mouse at 30 mg/kg, po via gavage bid for 9 days with first dose given prior to first IL23 challenge and twice a day thereafter; type: ADME, organism-based; conditions: in vivo, 216 h; how it was run: as §7
# Mus musculus = test: Antiinflammatory activity in CD40-induced colitis model of SCID mouse assessed as inhibition of histological scores in intestine at 50 mg/kg, po administered twice daily relative to control; type: functional
# How it was run: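 Colitis induced by anti-CD40 in SCID mice. Compound was given orally at 50 mg/kg twice daily. Read-outs were peak weight loss (IL-12 driven) and histological scores.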
# [29] = Drug metabolism in C57BL/6 mouse assessed as N-dealkylation of compound by measuring primary amide metabolite formation in mouse plasma by deuterium kinetic isotope effect; type: ADME
# How it was run: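 Circulating primary amide metabolite, formed by N-dealkylation of the deuteromethyl amide, was measured in the mouse, dog and monkey PK studies (10 mg/kg po; iv arms). The lower limit of detection was about 2 nM.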
# Sequence of Cytochrome P450 2C19 (P33261 whole entry): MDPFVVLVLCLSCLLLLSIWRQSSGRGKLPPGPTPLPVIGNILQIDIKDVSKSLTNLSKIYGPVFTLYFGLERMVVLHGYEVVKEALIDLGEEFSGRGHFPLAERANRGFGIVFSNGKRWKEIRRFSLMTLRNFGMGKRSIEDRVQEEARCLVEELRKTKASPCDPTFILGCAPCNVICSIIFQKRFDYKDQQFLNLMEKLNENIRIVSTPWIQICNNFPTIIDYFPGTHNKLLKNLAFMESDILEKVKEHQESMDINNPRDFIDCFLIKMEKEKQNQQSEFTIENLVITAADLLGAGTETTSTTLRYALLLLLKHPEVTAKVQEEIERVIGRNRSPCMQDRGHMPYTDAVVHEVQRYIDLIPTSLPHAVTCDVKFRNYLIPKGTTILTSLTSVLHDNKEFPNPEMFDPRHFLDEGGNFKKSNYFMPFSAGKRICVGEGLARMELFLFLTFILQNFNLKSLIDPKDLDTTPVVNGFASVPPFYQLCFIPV
# Sequence of hERG (KCNH2) (Q12809 whole entry): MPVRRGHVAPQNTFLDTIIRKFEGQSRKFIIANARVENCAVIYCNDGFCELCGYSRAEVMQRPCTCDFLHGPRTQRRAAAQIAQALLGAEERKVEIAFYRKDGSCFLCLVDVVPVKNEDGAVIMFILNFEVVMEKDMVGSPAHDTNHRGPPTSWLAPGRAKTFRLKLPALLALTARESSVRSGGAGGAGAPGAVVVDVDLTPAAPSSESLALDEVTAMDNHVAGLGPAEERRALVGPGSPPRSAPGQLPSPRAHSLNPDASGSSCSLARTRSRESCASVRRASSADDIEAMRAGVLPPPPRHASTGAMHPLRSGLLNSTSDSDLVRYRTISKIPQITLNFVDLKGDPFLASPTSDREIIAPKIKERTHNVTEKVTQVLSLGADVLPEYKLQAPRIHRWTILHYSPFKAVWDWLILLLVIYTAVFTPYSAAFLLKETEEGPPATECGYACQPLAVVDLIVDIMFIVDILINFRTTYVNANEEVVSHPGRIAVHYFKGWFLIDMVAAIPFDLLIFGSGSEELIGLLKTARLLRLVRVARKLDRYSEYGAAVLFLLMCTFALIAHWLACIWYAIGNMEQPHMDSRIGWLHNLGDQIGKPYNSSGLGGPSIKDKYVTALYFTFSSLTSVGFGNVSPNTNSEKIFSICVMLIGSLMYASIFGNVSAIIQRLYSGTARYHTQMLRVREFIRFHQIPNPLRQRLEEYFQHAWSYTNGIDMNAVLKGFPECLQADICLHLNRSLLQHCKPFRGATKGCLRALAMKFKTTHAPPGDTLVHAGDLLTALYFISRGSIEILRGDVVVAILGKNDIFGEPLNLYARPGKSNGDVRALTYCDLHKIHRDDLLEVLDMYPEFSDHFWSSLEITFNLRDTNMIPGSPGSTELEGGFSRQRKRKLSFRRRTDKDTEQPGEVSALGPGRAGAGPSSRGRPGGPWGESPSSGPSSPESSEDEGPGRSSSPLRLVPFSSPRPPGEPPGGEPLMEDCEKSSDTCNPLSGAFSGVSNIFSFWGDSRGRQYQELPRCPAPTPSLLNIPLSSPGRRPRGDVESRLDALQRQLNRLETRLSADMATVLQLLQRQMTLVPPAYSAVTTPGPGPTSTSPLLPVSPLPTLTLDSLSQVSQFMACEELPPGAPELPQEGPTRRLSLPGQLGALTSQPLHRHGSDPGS
# Sequence of Cytochrome P450 2D6 (P10635 whole entry): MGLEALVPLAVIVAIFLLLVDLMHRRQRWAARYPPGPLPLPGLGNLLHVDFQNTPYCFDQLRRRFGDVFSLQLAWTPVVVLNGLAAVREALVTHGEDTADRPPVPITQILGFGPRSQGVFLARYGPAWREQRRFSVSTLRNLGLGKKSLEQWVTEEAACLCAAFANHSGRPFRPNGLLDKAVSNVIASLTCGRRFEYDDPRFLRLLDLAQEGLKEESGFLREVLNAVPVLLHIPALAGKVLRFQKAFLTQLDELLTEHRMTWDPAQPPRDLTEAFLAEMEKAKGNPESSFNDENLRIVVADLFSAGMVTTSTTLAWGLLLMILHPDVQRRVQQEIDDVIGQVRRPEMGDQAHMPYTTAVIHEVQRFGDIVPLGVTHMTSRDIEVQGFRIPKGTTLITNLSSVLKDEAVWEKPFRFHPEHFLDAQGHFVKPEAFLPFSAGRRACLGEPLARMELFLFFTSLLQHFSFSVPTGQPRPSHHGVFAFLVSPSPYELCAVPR
structure (smiles),measurement,setting,value
[2H]C([2H])([2H])NC(=O)c1nnc(NC(=O)C2CC2)cc1Nc1cccc(-c2ncn(C)n2)c1OC [DEUCRAVACITINIB],remaining at 10 min,[1],89%
same,half-life,[2],> 2 h
same,half-life,[3],> 2 h
same,half-life,[4],> 2 h
same,half-life,[5],> 2 h
same,IC50,Cytochrome P450 1A2,> 40 µM
same,IC50,Cytochrome P450 2C19,> 40 µM
same,IC50,Cytochrome P450 2D6,> 40 µM
same,inhibition at 10 µM,hERG (KCNH2),26%
same,fraction unbound,[6],0.13
same,fraction unbound,[7],0.12
same,clearance,[8],0.792 L/h/kg
same,Vd,[9],2.9 L/kg
same,MRT,[10],3.6 h
same,Cmax,[11],7.5 µM
same,AUC,[12],36.4 µM·h
same,bioavailability,[13],122%
same,clearance,[14],0.408 L/h/kg
same,half-life,[15],4.6 h
same,Cmax,[16],6.9 µM
same,AUC,[17],73.6 µM·h
same,bioavailability,[18],128%
same,clearance,[19],0.288 L/h/kg
same,Vd,[20],2 L/kg
same,half-life,[21],5.3 h
same,MRT,[22],7 h
same,Cmax,[23],5.9 µM
same,AUC,[24],75.7 µM·h
same,bioavailability,[25],87%
same,T>IC50,[26],19 h
same,T>IC50,[27],21 h
same,T>IC50,[28],24 h
same,inhibition in vivo at 50 mg/kg,Mus musculus,70%
same,Drug metabolism,[29],< 2 nM
